The values below come from publication PMC9804870 (Clinical Pharmacology in Drug Development, 2022).

The subject of one data set is BTK. Particulars: cited from earlier work.
The conditions of data set [1]: dose range of 75–250 mg; dose‐proportional; cited from earlier work.
Another data set is described as follows: Study 1. Particulars: human, plasma, oral, 100 mg. In kind it is in vivo. The essentials:
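Healthy subjects, four-sequence crossover: 100 mg tablet or capsule fasted (>10 h). Period 3: tablet 30 min after high-fat meal (800–1000 calories), or fasted 2 h after 20 mg PPI following PPI 20 mg BID days −3 to −1. Plasma sampled predose to 24 h. Parent and metabolite by LC-MS/MS (1–1000, 5–5000 ng/mL). t½ noncompartmental (linear up log down).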

For data set [2] the following is noted: high permeability, low solubility; reduced solubility at higher pH; cited from earlier work.
Another data set relates to CYP3A. The settings on record: has been reported; ref not given; cited from earlier work.
In a further data set the test system is gastric pH. Particulars: cited from earlier work.

For `CC#CC(=O)NCCCC(=O)c1nc(-c2ccc(C(=O)Nc3ccccn3)cc2)c2c(N)nccn12` [ACP‐5862], the “Potency with respect to BTK inhibition, less than acalabrutinib” value with BTK is recorded as 50%. The term half-life denotes how long it takes for the measured level to halve. Low values mean fast loss, high ones slow loss. Regarding `CC#CC(=O)N1CCC[C@H]1c1nc(-c2ccc(C(=O)Nc3ccccn3)cc2)c2c(N)nccn12` [Acalabrutinib], in data set [1], the “Dose linearity of pharmacokinetics” value is “linear pharmacokinetics”. The compound further yielded a half-life in the data set “Study 1” of 2 to 3 h. The “Biopharmaceutical Classification System class” value in data set [2] is listed as “class II”. On to `COCCCOc1ccnc(C[S+]([O-])c2nc3ccccc3[nH]2)c1C` (stereo not shown) [Rabeprazole], for which the “CYP3A inhibition in vitro” value with CYP3A is given as “weak inhibitor”. Further, the “Time needed to achieve maximum suppression of gastric pH” value in the data set with gastric pH is given as 3 days.

`COc1ccc2[nH]c([S+]([O-])Cc3ncc(C)c(OC)c3C)nc2c1` (stereo not shown) [omeprazole]: the “Time needed to achieve maximum suppression of gastric pH” value in the data set with gastric pH is on record as 5 days.
